A short description of data set [1]: Cmax in rat plasma after single 5 mg/kg oral cassette gavage dose. The data set is classed as ADME, organism-based. Also noted: dose 5 mg/kg, route oral. Put shortly:
(§1)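 Cassette of 5–7 compounds given together as one oral gavage, 5 mg/kg per compound, methyl cellulose suspension, 3 fasted male Wistar rats (80-90 days old). Heparinized plasma taken by jugular cannula predose to 48 h. LC-MS/MS with LLOQ 10 ng/mL. Noncompartmental analysis of individual rats: Cmax/tmax as observed, t1/2 = 0.693/λz, trapezoidal AUC(0-tldc) extrapolated to infinity.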

Data set [2] can be described thus: Concentration in rat plasma 24 hours after single 5 mg/kg oral cassette gavage dose. Particulars: read-out: C24. Also noted: dose 5 mg/kg, route oral. The data set is classed as ADME, organism-based.
Data set [3] can be described thus: Half life (t1/2) in rats following a single 5 mg/kg oral cassette gavage dose. The data set is classed as ADME, organism-based. Set-up: dose 5 mg/kg, route oral. Particulars: rat, in vivo. Put shortly:
as §1

A short description of data set [4]: Pharmacokinetic parameters in rats following a single 5 mg/kg oral cassette gavage dose. It is filed as ADME, organism-based. Set-up: dose 5 mg/kg, route oral. Conditions: rat, in vivo, read-out: AUC 0-infinity. Summed up: as §1
Data set [5] can be described thus: AUC in rats following a single 5 mg/kg oral cassette gavage dose. It is filed as ADME, organism-based. Set-up: dose 5 mg/kg, route oral. Particulars: rat, plasma, read-out: AUC 0-tldc. Summed up:
as §1

Data set [6] is described as follows: Time to maximal concentration (tmax) in rats following a single 5 mg/kg oral cassette gavage dose. Conditions: rat, in vivo. It is filed as ADME, organism-based. Set-up: dose 5 mg/kg, route oral. Put shortly:
as §1

The target in the next data set is Stromelysin-1 (Homo sapiens, UniProt P08254). Description: In vitro inhibition of recombinant human matrix metalloprotease-3 (MMP-3).
Data set [7] deals with Matrix metalloproteinase-9 (Homo sapiens, UniProt P14780). Description: In vitro inhibition of matrix metalloprotease-9 (MMP-9).
Another data set concerns the target T1, Matrilysin (Homo sapiens, UniProt P09237).
T1 sequence (P09237 whole entry): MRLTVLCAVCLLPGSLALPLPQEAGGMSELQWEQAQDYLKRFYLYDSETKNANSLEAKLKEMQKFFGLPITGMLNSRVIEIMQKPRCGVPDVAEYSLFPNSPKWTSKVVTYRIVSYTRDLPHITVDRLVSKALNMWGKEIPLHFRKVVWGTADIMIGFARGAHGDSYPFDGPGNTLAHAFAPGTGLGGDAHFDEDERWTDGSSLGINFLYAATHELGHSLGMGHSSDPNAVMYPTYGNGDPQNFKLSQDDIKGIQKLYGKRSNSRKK
The data set can be described thus: In vitro inhibition of matrix metalloprotease-7 (MMP-7).

In another data set the target is T2, Interstitial collagenase (Homo sapiens, UniProt P03956).
T2 sequence (P03956 whole entry): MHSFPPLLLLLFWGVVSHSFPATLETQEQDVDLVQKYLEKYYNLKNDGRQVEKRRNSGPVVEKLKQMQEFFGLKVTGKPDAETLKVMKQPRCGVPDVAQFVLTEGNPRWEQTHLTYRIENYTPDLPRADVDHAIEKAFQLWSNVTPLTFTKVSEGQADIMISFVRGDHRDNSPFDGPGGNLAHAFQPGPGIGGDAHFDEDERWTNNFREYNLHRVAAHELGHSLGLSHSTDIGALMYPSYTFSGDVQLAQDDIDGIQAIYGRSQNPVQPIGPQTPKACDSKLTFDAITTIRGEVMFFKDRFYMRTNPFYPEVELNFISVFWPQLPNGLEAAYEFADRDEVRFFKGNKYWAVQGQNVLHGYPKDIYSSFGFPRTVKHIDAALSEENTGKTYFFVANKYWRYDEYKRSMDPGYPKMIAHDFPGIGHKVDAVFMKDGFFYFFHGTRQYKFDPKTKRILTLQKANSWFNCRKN
The data set can be described thus: In vitro inhibition of human recombinant matrix metalloprotease-1 (MMP-1).

In data set [8] the target is 72 kDa type IV collagenase (Homo sapiens, UniProt P08253). The data set can be described thus: In vitro inhibition of matrix metalloprotease-2 (MMP-2).
Another data set concerns the target Collagenase 3 (Homo sapiens, UniProt P45452).

Structures are written as SMILES.

Chain of Stromelysin-1 (P08254 whole entry): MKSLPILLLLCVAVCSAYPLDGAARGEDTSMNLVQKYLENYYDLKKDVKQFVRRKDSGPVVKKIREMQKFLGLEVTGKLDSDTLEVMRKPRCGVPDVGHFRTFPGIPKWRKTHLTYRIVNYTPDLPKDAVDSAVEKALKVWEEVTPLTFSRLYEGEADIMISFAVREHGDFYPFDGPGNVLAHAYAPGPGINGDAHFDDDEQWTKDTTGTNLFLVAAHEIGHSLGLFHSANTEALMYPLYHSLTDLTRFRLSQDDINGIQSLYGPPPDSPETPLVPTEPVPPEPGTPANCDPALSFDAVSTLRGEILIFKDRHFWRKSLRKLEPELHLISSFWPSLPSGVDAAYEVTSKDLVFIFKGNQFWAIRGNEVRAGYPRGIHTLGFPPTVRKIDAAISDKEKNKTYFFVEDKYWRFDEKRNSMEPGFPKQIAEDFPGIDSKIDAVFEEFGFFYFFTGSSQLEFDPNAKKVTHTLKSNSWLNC
Chain of 72 kDa type IV collagenase (P08253 whole entry): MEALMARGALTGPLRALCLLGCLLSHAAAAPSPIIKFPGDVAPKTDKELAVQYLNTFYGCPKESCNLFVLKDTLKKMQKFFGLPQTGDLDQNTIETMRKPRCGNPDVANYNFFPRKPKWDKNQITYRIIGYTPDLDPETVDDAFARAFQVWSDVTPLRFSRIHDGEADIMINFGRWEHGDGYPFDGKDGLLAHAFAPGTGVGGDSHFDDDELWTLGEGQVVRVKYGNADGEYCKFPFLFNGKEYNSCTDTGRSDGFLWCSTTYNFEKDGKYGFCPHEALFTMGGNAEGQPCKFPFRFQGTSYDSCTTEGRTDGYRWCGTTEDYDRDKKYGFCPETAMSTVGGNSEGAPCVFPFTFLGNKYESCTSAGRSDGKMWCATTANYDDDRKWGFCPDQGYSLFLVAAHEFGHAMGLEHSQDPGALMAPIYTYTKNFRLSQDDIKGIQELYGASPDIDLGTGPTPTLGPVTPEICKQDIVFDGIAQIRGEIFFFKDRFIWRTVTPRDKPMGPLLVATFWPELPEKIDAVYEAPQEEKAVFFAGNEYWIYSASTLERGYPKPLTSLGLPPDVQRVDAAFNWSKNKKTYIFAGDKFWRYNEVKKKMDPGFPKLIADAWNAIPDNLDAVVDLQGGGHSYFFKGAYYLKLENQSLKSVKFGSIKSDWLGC
Chain of Matrix metalloproteinase-9 (P14780 whole entry): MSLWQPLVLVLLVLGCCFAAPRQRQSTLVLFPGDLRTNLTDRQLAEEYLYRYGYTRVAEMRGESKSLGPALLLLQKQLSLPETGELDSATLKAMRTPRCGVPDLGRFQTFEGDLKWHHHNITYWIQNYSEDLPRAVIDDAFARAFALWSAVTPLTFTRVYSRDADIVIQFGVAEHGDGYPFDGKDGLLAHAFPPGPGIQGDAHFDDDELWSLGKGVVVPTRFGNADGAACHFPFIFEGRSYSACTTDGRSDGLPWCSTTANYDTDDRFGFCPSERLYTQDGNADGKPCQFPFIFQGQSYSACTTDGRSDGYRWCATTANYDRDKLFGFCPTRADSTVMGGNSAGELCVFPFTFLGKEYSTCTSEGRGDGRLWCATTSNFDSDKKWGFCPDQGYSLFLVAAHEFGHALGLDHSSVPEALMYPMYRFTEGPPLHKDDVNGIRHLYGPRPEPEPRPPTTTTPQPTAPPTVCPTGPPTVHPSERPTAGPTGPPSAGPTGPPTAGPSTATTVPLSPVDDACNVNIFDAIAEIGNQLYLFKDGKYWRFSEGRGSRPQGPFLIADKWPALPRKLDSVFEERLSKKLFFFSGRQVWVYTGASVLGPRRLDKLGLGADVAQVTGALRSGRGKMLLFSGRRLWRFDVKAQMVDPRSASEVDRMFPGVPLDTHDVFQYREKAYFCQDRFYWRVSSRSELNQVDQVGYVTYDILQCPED

As a reminder, the Cmax is the highest concentration seen after dosing. A word on the half-life: it is how long it takes for the measured level to halve. Lower therefore signals rapid decline. Broadly, the AUC is the area under the concentration-time curve, a measure of exposure. The term Tmax denotes the time at which the peak concentration occurs. For orientation: IC50 means the concentration needed to halve the response being measured. Consider `Cc1ccc(-c2ccc(S(=O)(=O)N[C@H](C(=O)O)C(C)C)cc2)cc1`, for which the Cmax in [1] is 3070 ng/mL. Further, the concentration at 24 h in data set [2] was below 10 ng/mL. Moreover, in data set [3], the half-life was 0.403 h. The AUC in [4] stood at 2.37 µg·h/mL; in data set [5] it was 2.25 µg·h/mL. In addition, the Tmax in data set [6] stood at 0.5 h. The 50% inhibitory concentration (IC50) at Stromelysin-1 turned out to be 3 nM; in data set [7], 3900 nM; against Matrilysin, 4500 nM; at Interstitial collagenase, 2200 nM; in data set [8], 2 nM; at Collagenase 3, 11 nM.
The compound `CC(C)[C@@H](NS(=O)(=O)c1ccc(-c2ccc(Br)cc2)cc1)C(=O)NO` came in with a peak concentration (Cmax) in [1] of 5930 ng/mL. In addition, the concentration at 24 h in data set [2] was found to be 10 ng/mL. Further, the half-life in [3] was 6.78 h. Moreover, the area under the curve (AUC) in data set [4] stood at 5.86 µg·h/mL; in data set [5], 5.73 µg·h/mL. In addition, the time to peak (Tmax) in [6] was 0.33 h. In addition, the IC50 at Stromelysin-1 was found to be 5 nM; in data set [7], 18 nM; against Matrilysin it was 140 nM; on Interstitial collagenase, 110 nM; in [8] it was 1 nM; on Collagenase 3, 2 nM.
Turning to `O=C(O)CNS(=O)(=O)c1ccc(-c2ccc(Br)cc2)cc1`, in data set [1], the Cmax amounted to 9960 ng/mL. Besides, the concentration at 24 h in data set [2] amounted to 5670 ng/mL. The same compound gave a half-life in data set [3] of 15.6 h. The figures for the AUC in [4] and in data set [5] were 316 µg·h/mL and 276 µg·h/mL, respectively. Further, in data set [6], the time to peak (Tmax) came out at 8 h. Further, the IC50 was determined as 10 nM at Stromelysin-1; 6700 nM in [7]; 77000 nM against Matrilysin; 50000 nM at Interstitial collagenase; 4 nM in [8]; 26 nM against Collagenase 3.
In the case of `CC(C)[C@H](NS(=O)(=O)c1ccc(-c2ccc(C#N)cc2)cc1)C(=O)O`, in data set [1], the peak level (Cmax) was 17100 ng/mL. Also, in data set [2], the concentration at 24 h came out at 5480 ng/mL. In [3], this compound gave a half-life of 12.5 h. Moreover, the results for the AUC in [4] and in data set [5] were 363 µg·h/mL and 289 µg·h/mL, respectively. For the same compound, the Tmax in data set [6] amounted to 2.67 h. In addition, the IC50 at Stromelysin-1 worked out at 6 nM; in data set [7] it was 59000 nM; against Matrilysin it was 7000 nM; at Interstitial collagenase it was 18000 nM; in [8] it was 33 nM; against Collagenase 3, 37 nM.
As for `CC(C)C[C@H](NS(=O)(=O)c1ccc(-c2ccc(Br)cc2)cc1)C(=O)O`, in data set [1], the peak level (Cmax) was 30700 ng/mL. Moreover, in [2], the concentration at 24 h was determined as 12400 ng/mL. The compound further had a half-life in [3] of 41.8 h. Also, the AUC in data set [4] was determined as 1210 µg·h/mL; in data set [5] it was 578 µg·h/mL. Moreover, in data set [6], the time to peak (Tmax) was determined as 2.33 h. In addition, the IC50 worked out at 7 nM on Stromelysin-1; 4900 nM in data set [7]; 3100 nM against Matrilysin; 7000 nM at Interstitial collagenase; 9 nM in [8]; 5 nM at Collagenase 3.
As for `CC(C)[C@H](NS(=O)(=O)c1ccc(-c2ccc(F)cc2)cc1)C(=O)O`, the maximum concentration (Cmax) in [1] was determined as 18700 ng/mL. In addition, the concentration at 24 h in data set [2] came out at 11300 ng/mL. The half-life in [3] was 45.5 h. For the same compound, the AUC in data set [4] turned out to be 1020 µg·h/mL; in [5], 670 µg·h/mL. In [6], the Tmax was found to be 2.75 h. Also, the IC50 at Stromelysin-1 turned out to be 10 nM; in data set [7] it was 64000 nM; at Matrilysin it was 4800 nM; at Interstitial collagenase it was 4200 nM; in data set [8], 39 nM; at Collagenase 3, 43 nM.
In the case of `CC(C)[C@H](NS(=O)(=O)c1ccc(-c2ccc(Br)cc2F)cc1)C(=O)O`, in data set [1], the peak level (Cmax) was 28500 ng/mL. Besides, the concentration at 24 h in [2] is 21300 ng/mL. In [3], this compound showed a half-life of 117 h. For the same compound, the exposure (AUC) in [4] turned out to be 4040 µg·h/mL; in [5], 1360 µg·h/mL. Also, the Tmax in data set [6] was 1.88 h. In addition, the IC50 on Stromelysin-1 worked out at 16 nM; in data set [7] it was 4900 nM; on Matrilysin, 2100 nM; on Interstitial collagenase it was 3600 nM; in [8] it was 5 nM; against Collagenase 3 it was 7 nM.
Compound `CC(C)[C@H](NS(=O)(=O)c1ccc(-c2ccc(Cl)cc2)cc1)C(=O)O` came in with a maximum concentration (Cmax) in [1] of 8860 ng/mL. Moreover, the concentration at 24 h in [2] amounted to 4020 ng/mL. In data set [3], this compound showed a half-life of 34.1 h. The AUC turned out to be 427 µg·h/mL in [4] and 170 µg·h/mL in data set [5]. Moreover, in data set [6], the time to peak (Tmax) came out at 0.5 h. Besides, the half-maximal inhibitory concentration (IC50) came to 9 nM on Stromelysin-1; 16000 nM in data set [7]; 7500 nM against Matrilysin; 6500 nM on Interstitial collagenase; 11 nM in data set [8]; 48 nM at Collagenase 3.
As to `CC(C)[C@H](NS(=O)(=O)c1ccc(-c2ccccc2)cc1)C(=O)O`, the peak concentration (Cmax) in [1] amounted to 5180 ng/mL. The concentration at 24 h in data set [2] worked out at 39 ng/mL. The half-life in data set [3] is 3.35 h. Also, the AUC in data set [4] worked out at 3.6 µg·h/mL; in [5], 12.1 µg·h/mL. In addition, the Tmax in data set [6] was determined as 0.5 h. In addition, the 50% inhibitory concentration (IC50) on Stromelysin-1 turned out to be 38 nM; in data set [7], 26000 nM; against Matrilysin, 71000 nM; at Interstitial collagenase, 5400 nM; in [8], 40 nM; at Collagenase 3, 62 nM.
On to `CC(C)[C@@H](NS(=O)(=O)c1ccc(-c2ccc(C#N)cc2)cc1)C(=O)O`, for which, in data set [1], the concentration peaked (Cmax) at 12200 ng/mL. Also, in data set [2], the concentration at 24 h was 4490 ng/mL. Besides, the half-life in data set [3] is 12.8 h. Besides, the values for the area under the curve (AUC) in data set [4] and in data set [5] were 277 µg·h/mL and 256 µg·h/mL, respectively. Also, in data set [6], the time to peak (Tmax) was 1.33 h. Moreover, the IC50 is 5 nM at Stromelysin-1; 3800 nM in data set [7]; 19000 nM on Matrilysin; 14000 nM on Interstitial collagenase; 7 nM in data set [8]; 53 nM on Collagenase 3.

These data come from ChEMBL document CHEMBL1133013, “Structure-activity relationships and pharmacokinetic analysis for a series of potent, systemically available biphenylsulfonamide matrix metalloproteinase inhibitors” (J Med Chem, 2000).
